Bioassay records deposited in PubChem by several laboratories.
An excerpt weighted towards active compounds, which were near 2.2% of everything screened.
HKDC1 inhibitor: HKDC1 hexokinase inhibitors, primary screen, biochemical, fluorescence, uHTS | inhibition, % at 20 µM | 0.16% of 340,000 active | Q2TB90 | recombinant HKDC1, G6PDH/diaphorase resazurin coupled fluorescence;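 active = inhibition above about 35% when tested at 20 µM, limit read from the data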;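 also: plate controls were DMSO wells with enzyme for no effect and DMSO wells lacking enzyme for full effect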
Target sequence (Q2TB90 whole entry, looked up): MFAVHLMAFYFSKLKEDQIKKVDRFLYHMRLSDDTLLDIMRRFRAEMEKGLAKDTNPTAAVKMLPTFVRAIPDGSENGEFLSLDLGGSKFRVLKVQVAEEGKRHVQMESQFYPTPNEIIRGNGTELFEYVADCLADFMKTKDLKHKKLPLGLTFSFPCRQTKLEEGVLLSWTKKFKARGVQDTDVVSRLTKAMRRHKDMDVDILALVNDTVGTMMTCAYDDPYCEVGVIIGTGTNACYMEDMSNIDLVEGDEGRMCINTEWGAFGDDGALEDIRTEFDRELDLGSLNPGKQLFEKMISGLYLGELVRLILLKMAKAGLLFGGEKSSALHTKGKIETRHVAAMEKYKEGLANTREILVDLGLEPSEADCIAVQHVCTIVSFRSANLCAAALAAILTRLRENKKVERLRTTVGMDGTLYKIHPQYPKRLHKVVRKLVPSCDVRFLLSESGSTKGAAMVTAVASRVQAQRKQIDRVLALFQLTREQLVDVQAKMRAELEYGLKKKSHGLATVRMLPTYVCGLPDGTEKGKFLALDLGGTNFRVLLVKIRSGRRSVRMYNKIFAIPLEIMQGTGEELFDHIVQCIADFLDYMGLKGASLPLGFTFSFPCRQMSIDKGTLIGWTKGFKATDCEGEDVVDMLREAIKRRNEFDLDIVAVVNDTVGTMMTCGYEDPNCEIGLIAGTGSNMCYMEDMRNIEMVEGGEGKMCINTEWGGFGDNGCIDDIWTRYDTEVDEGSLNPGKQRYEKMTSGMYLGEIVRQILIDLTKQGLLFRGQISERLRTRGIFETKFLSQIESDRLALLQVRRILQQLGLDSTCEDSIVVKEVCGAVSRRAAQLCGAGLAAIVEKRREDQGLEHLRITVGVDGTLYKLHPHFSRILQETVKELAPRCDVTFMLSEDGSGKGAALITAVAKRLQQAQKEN
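Test system: recombinant HKDC1 (HK5) hexokinase enzyme, produced in-house; Amount: enzyme 5 µg/mL final; Buffer or medium: Tris pH 8.0 buffer with MgCl2, Tween-20, BSA, BME; Reagent: glucose and ATP substrates; Doses: 20 µM test compound, 1% DMSO; Incubation: 90 min reaction incubation at room temperature, dark; Detection: resorufin fluorescence at 613 nm.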
Neddylation inh: inhibitors of cullin neddylation, primary screen, biochemical, TR-FRET, uHTS, NAE and Ubc12; NEDD8-conjugating enzyme Ubc12 (Homo sapiens) + NEDD8-activating enzyme E1 regulatory …; inhibition, % at 25 µM; 0.58% of 360,000 active; in the data active = inhibition above about 36%
PfGluPho inh: PfG6PD enzyme inhibitors, primary screen, biochemical, fluorescence intensity, uHTS; glucose-6-phosphate dehydrogenase-6-phosphogluconolactonase (Plasmodium falciparum 3D7); PfGluPho enzyme, NADPH resazurin-diaphorase fluorescence; inhibition, % at 20 µM; 0.78% of 350,000 active; AID 504690, 2011;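 active = inhibition reaching at least a set limit at 20 µM in the primary screen, cut at about 59% in these data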;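 also: 0% = DMSO wells with substrate and 100% = DMSO wells lacking glucose-6-phosphate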
M18AAP inhibitor: PfM18AAP inhibitors, malaria aminopeptidase, primary screen, biochemical, QFRET, recombinant enzyme. M18 aspartyl aminopeptidase (Plasmodium falciparum 3D7). H-Glu-NHMec fluorogenic cleavage. inhibition, % at 7.35 µM. 1.2% of 290,000 active. AID 1822, 2009;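 active = inhibition above the campaign mean inhibition over all tested compounds plus 3 SD, cut at about 28% in these data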;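 also: 0% = plate median of test compound wells and 100% = 2 mM ZnCl2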
Neddyl conf: blockade of NEDD8 conjugation to cullin – biochemical, TR-FRET, single concentration, confirmation | TR-FRET cullin neddylation biochemical assay | calls only at 25 µM | shares compounds with Neddylation inh | 13% of 1,800 active; in the data active = inhibition above about 40%;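 also: neddylation substrate is the cullin 1 ring ligase complex with SKP2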
Active calls of the source: *; i = inactive; x = no result given; + = active, no number.

SMILES | HKDC1 inhibitor | Neddylation inh | PfGluPho inh | M18AAP inhibitor | Neddyl conf
O=C(NC1CC1)c1sc2cc([N+](=O)[O-])ccc2c1Cl | -9.4 | -24.7 | 12.8 | -5.0 | x
Cc1cc2nc(-c3nnnn3-c3c(C)cccc3C)c(=O)[nH]c2cc1C | x | 48.2* | x | x | i
CCCc1cc(-n2cnc3ccccc32)n2c(nc3ccccc32)c1C#N | 2.6 | 42.1* | 0.1 | -5.3 | i
c1ccc(CNc2c3ccccc3nc3ccccc23)cc1 | -5.4 | 30.5 | 1.3 | 0.1 | x
O=C(COC(=O)c1nc(Cl)ccc1Cl)NC1CCCCC1 | 5.6 | -18.9 | 6.4 | x | x
COc1ccccc1-c1sc2cc3c(cc2c1C#Cc1cncn1C)OCO3 | -6.2 | 30.2* | 7.5 | x | +
CN(C)c1oc(-c2ccccc2Cl)nc1C#N | 8.4 | 40.7* | -27.6 | 3.3 | i
O=C1CCC(CCC(=O)N2CCCC(C(=O)c3ccc4c5c(cccc35)CC4)C2)=NN1 (stereo not given) | -0.2 | 33.5 | -7.9 | 3.1 | x
Cc1ccc(-c2noc(CN(C)C(=O)c3ccc(Br)o3)n2)cc1 | -3.3 | 9.1 | 10.8 | x | x
COC(=O)c1cc2c(ccn2-c2ccc(F)cc2)n1CC(=O)OC(C)C | -0.4 | 42.7* | 19.5 | -5.5 | i
COc1cc2oc(=O)cc(CN3CCOCC3)c2cc1Cl | x | 8.0 | x | x | x
COc1cc(/C=C2\C(=O)N(c3ccc(NC(C)=O)cc3)N=C2c2ccccc2)ccc1O | 2.9 | 11.6 | -2.6 | 3.0 | x
CCCn1c(=O)n(C)c(=O)c2c(SCC(=O)NCC(c3ccccc3)N(C)C)nc(CC(C)C)nc21 (stereo not given) | -0.4 | -2.7 | -3.2 | 1.1 | x
Cc1ccc(-c2cc(C(=O)N3CCN(c4ccc(F)cc4)CC3)c3ccccc3n2)o1 | 8.5 | x | 15.8 | -37.3 | x
COc1cccc(N(C(=O)c2snc(C(N)=O)c2N)C(C(=O)NCC2CCCO2)c2ccc(F)cc2)c1 (stereo not given) | 3.7 | 43.6* | 14.4 | 5.2 | i
COC(=O)c1ccc(COc2ccc3ccc(=O)oc3c2)o1 | -0.4 | 40.2* | -19.0 | -3.8 | i
Cc1cccc(C)c1NC(=O)C(C1CC1)n1c(=O)c(-c2ccccc2)nc2ccccc21 (stereo not given) | x | 54.9* | x | x | +
COc1ccc(OC)c(/C=C/C(=O)OCC(=O)NC2CCCCCCC2)c1 | -1.9 | 59.3* | 4.1 | x | x
Cc1nonc1NC(=O)CSc1nnc(N)s1 | -7.7 | 4.4 | 2.9 | 3.3 | x
O=C1Nc2ccccc2/C1=C/c1ccccc1Cl | 10.0 | -5.6 | 29.5 | 12.7 | x
Cc1cc(/C=C(\C#N)C(=O)NC2CCCCCC2)c(C)[nH]1 | -13.7 | 38.3 | 1.8 | 2.5 | x
CN(CC(=O)NC(=O)NC1CCCCC1)CC(=O)Nc1ccccc1C(F)(F)F | x | -0.1 | 16.9 | x | x
Cc1nn(C(C)C(=O)NCc2ccco2)c(=O)c2nn(-c3ccccc3)c(C)c12 (stereo not given) | -4.0 | 5.0 | -6.7 | 1.7 | x
CCCC(=O)Nc1cc(-c2nc3ncccc3o2)ccc1C | -4.3 | x | -7.0 | 4.9 | x
CC(=O)Nc1ccc(NC(=O)CCCn2cnc3ccccc3c2=O)cc1 | -3.8 | 0.3 | -1.5 | -14.5 | x
SMILES | HKDC1 inhibitor | Neddylation inh | PfGluPho inh | M18AAP inhibitor | Neddyl conf
O=C(Nc1ccc2nc(-c3cccnc3)[nH]c2c1)C1CCCCC1 | -2.7 | 39.8* | -7.0 | -1.2 | i
CN(C)c1ccc(/C=N/NC(=O)CCCCCNC(=O)c2ccccc2)cc1 | -3.9 | 42.5* | 11.0 | -7.9 | +
COc1ccc(-c2[nH]ncc2/C=C(/C#N)C(=O)NC2CCCCCC2)cc1 | 1.4 | 40.8* | 10.9 | -12.4 | i
O=C(NC1CCCCCCC1)c1ccccc1O | -1.7 | 35.1 | -9.3 | 5.3 | x
CCn1c(=O)c(-c2ccccc2)c(O)c2ccccc21 | 2.9 | 40.9* | 1.9 | -14.0 | +
COc1ccc(O)c(C(=O)c2cnn(C(=O)c3cccc(N(C)C)c3)c2)c1 | 2.8 | 41.3* | -17.9 | x | i
CCOC(=O)C1=C(C(=O)OCC)c2ccc(OC)c(OC)c2C1 | -0.2 | 40.8* | -13.2 | x | i
